According to paper PMC4293705 (ChemPlusChem, 2012):
“And” between values parts separate entries of the source, which are not always exact repeats. Identical values can stand only once. Like-named read-outs stand apart in the source and are kept apart here. Marks after values point to notes of the source that are not given here.

How the values were obtained:
[1] = tested on: human hepatocarcinoma HepaRG cells; experiment: Extracellular LDH leakage; type: cell-based; details: 72 h; for % LDH/control with Fe^III 20 μM / % LDH/control without Fe^III: cell supernatant
[2] = tested on: HUVEC; experiment: Matrigel assay, HUVEC capillary-tube formation; type: cell-based, human; details: 16 h; for effect on HUVEC capillary tube formation versus control: 10^−6 to 10^−5 M
Summary of the method: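 Forty thousand HUVECs seeded on Matrigel in M199 with 10 % FBS containing test compound (10−5 to 10−6 M) and incubated 16 h. Capillary network length quantified by image analysis of micrographs. Untreated cells as control; genistein 30 μg mL−1 (inhibitor) and EGF 50 ng mL−1 (activator) as references. At least three separate experiments; mean ± SEM; ANOVA and Student's test.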

[3] = tested on: MDA-MB-231 cells; experiment: BrdU assay, MDA-MB-231 cell proliferation; type: cell-based; details: 48 h; for effect on MDA-MB-231 cell proliferation: 10^−8 to 10^−5 M
Summary of the method: (§1)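 HUVECs grown on 0.2 % gelatin in M199 with 20 % FBS and ECGS, passages 2–5. HUVEC seeded at 2 × 10^4 and MDA-MB-231 at 1.5 × 10^4 cells/well, in triplicate. Next day, G1-synchronised 24 h in serum-free phenol-red-free medium. Test compound (10−8–10−5 M) given in 10 % FBS for 48 h. BrdU (0.01 mM final) added for 2–24 h; OD read at 450/595 nm. Values background-subtracted and normalised to untreated controls.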

[4] = tested on: MDA-MB-231 cells; experiment: BrdU assay, MDA-MB-231 cell survival; type: cell-based; details: 48 h; for effect on MDA-MB-231 cell survival: 10^−8 to 10^−5 M
Summary of the method: (§2)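 Survival version of the BrdU kit assay. HUVEC (2 × 10^4/well) in 1 % FBS; MDA-MB-231 (1.5 × 10^4/well) in 0 % FBS; triplicate wells. After 24 h serum-free phenol-red-free synchronisation, cells exposed 48 h to test compound at 10−8–10−5 M. BrdU (0.01 mM final) added, re-incubated 2–24 h, OD at 450 and 595 nm. Normalised to untreated controls after background subtraction.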

[5] = tested on: human hepatocarcinoma HepaRG cells; experiment: SDH activity; type: cell-based
[6] = type: physicochemical; details: I = 0.1 M (KCl), T = 298 K, H2O/DMSO v/v 30:70; for Log β 1 1–3 (stability constant of Fe^III complex): 5a value by potentiometric and spectrophotometric titrations; for Log β 1 1–2 (stability constant of Fe^III complex): potentiometric and spectrophotometric titrations
Summary of the method: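 Performed in H2O/DMSO 30:70 v/v […], I = 0.1 (KCl), 25 °C under argon. Ligand at 10−4–10−5 M with EDTA-standardised FeCl3 at metal:ligand ratios 1:3, 1:2 and 1:1. Potentiometric and spectrophotometric titrations covered pH 1–13. For spectrophotometry, acidified FeIII–ligand solutions were titrated with KOH to pH 6.5, recording UV-visible spectra after each addition at 25.0 °C. pKw 17.16.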

[7] = tested on: HUVEC; experiment: BrdU assay, HUVEC survival; type: cell-based, human; details: 48 h; for effect on HUVEC survival: 10^−8 to 10^−5 M
Summary of the method: as §2

[8] = tested on: HUVEC; experiment: Wound-healing assay, HUVEC migration; type: cell-based, human; details: 16 h; for effect on HUVEC migration versus control: 10^−6 to 10^−5 M
Summary of the method: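 HUVECs (4 × 10^5/well) plated on 0.2 % gelatin; wound made after 24 h on the confluent layer. Cells then treated 16 h with test compound (10−5 to 10−6 M) in phenol-red-free M199 with 10 % FBS and photographed at 16 h. Genistein 30 μg mL−1 and EGF 50 ng mL−1 as references. At least three experiments; mean ± SEM; ANOVA/Student's test.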

[9] = reported in the literature; cited from earlier work
[10] = reported value; cited from earlier work
[11] = tested on: HUVEC; experiment: BrdU assay, HUVEC proliferation; type: cell-based, human; details: 48 h; for effect on HUVEC proliferation: 10^−8 to 10^−5 M
Summary of the method: as §1

[12] = Protonation constants by potentiometric titration in H2O/DMSO; type: physicochemical; details: for pKa: H2O/DMSO (v/v 30:70) solution
Summary of the method: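 Ligand (10−4–10−5 M, from DMSO solutions) titrated in H2O/DMSO 30:70 v/v at I = 0.1 (KCl), 25 °C, under argon. Automated titration with carbonate-free KOH standardised against potassium hydrogen phthalate. Read on a glass electrode with Ag/AgCl reference; 120–150 points per titration; pKw 17.16. Constants from nonlinear least-squares refinement of the potentiometric data.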

[13] = log D determination by micro-HPLC; type: physicochemical; details: for log D: pH 7, n-octanol/phosphate buffer, HPLC
[14] = tested on: HepaRG cells
[15] = I = 0.1 M (KCl), T = 298 K, H2O/DMSO v/v 30:70
[16] = read-out: SDH, IC50 without Fe^III, HepaRG cells, 72 h treatment, MTT assay

Row | SMILES | % LDH/control with Fe^III 20 μM ([1]; compound 10 μM) [%] | % LDH/control without Fe^III ([1]; compound 10 μM) | % LDH/control with Fe^III 20 μM ([1]; compound 100 μM) [%] | % LDH/control without Fe^III ([1]; compound 100 μM) [%] | effect on HUVEC capillary tube formation versus control [2] | effect on MDA-MB-231 cell proliferation [3] | effect on MDA-MB-231 cell survival [4] | Log β 1 2–6 (stability constant of Fe^III complex) [6] | Log β 1 1–3 (stability constant of Fe^III complex) [6] | Log β 1 1–2 (stability constant of Fe^III complex) [6] | effect on HUVEC survival [7] | effect on HUVEC migration versus control [8] | effect on HUVEC proliferation [11] | Log β 0 1–1 (overall protonation constant) [12, 15] | Log β 0 1–2 (overall protonation constant) [12, 15] | Log β 0 1–3 (overall protonation constant) [12, 15] | IC50 [5, 16] [µM] | pKa1 [12, 15] | pKa2 [12, 15] | pKa3 [12, 15] | further results
1 | O=C(O)c1ccc(-n2nc(-c3ccccc3O)nc2-c2ccccc2O)cc1 [ICL670, deferasirox, reference compound] | 80 ±5 | 87 ±7% | 88 ±1 | 101 ±13 | did not show any effect | did not show any effect | did not show any effect | −20.35(8) | −6.48(9) | −1.06(9) ^[c] | did not show any effect | did not show any effect | did not show any effect | −5.56(5) | −16.55(7) | −29.53(7) | – | – | – | – | IC50 ([5]; Homo sapiens, HepaRG, 72 h, read-out: SDH, IC50 with Fe^III 20 μM): 61 ± 7 µM; IC50 ([5]; Homo sapiens, HepaRG, 72 h, read-out: SDH, IC50 without Fe^III): 11 ± 4 µM; Log β 1 2–5 (stability constant of Fe^III complex) [6]: −13.72(9); pFe [9]: 23.5; log D [10]: −0.1; pKa ([12]; pKa1, I = 0.1 M (KCl), T = 298 K, H2O/DMSO v/v 30:70): 5.56; pKa ([12]; pKa2, I = 0.1 M (KCl), T = 298 K, H2O/DMSO v/v 30:70): 11; pKa ([12]; pKa3, I = 0.1 M (KCl), T = 298 K, H2O/DMSO v/v 30:70): 13
2 | Oc1c2cccc1Cc1cccc(c1O)Cc1cccc(c1O)Cc1cccc(c1O)C2 [compound 6, calix[4]arene] | – | – | – | – | – | – | – | – | – | – | – | – | – | – | – | – | – | – | – | – | pKa (easily deprotonated site of the calix[4]arene core) ([12]; acid–base properties in solution): 4.6
3 | O=C(CCOCCOc1c2cccc1Cc1cccc(c1O)Cc1cccc(c1OCCOCCC(=O)Nc1ccc(-n3nc(-c4ccccc4O)nc3-c3ccccc3O)cc1)Cc1cccc(c1O)C2)Nc1ccc(-n2nc(-c3ccccc3O)nc2-c2ccccc2O)cc1 [5b, 25,27-Bis-{1-[2-(2-{4-[3,5-bis(2-hydroxyphenyl)-1,2,4-triazol-1-yl]-phenyl}carbamoylethoxy)ethoxy]}-26,28-dihydroxycalix[4]arene] | 91 ±11 | 76 ±4% | 69 ±6 | 103 ±2 | did not show any effect | did not show any effect | did not show any effect | – | −5.08(6) | −2.35(8) ^[c] | did not show any effect | did not show any effect | did not show any effect | −9.88(3) | −21.11(3) | −33.21(3) | 90 ± 7 | 9.88 | 11.23 | 12.10 | Log β 0 1–4 (overall protonation constant) [12, 15]: −46.38(6); Log β 0 1–5 (overall protonation constant) [12, 15]: −59.85(4); pKa4 [12, 15]: 13.17; pKa5 [12, 15]: 13.47; reduction of the lipophilicity in comparison with 5a ([13]; from log D at pH 7): about 12 fold; log D [13]: 3.49 (±0.05); membrane diffusion / presence in intracellular medium after cell lysis [14]: found in the intracellular medium
4 | O=C(CCOCCOc1c2cccc1Cc1cccc(c1O)Cc1cccc(c1O)Cc1cccc(c1O)C2)Nc1ccc(-n2nc(-c3ccccc3O)nc2-c2ccccc2O)cc1 [5a, 25-{1-[2-(2-{4-[3,5-Bis-(2-hydroxyphenyl)-1,2,4-triazol-1-yl]phenyl}carbamoylethoxy)ethoxy]}-26,27,28-trihydroxycalix[4]arene] | 67 ±6 | 105% and 105 ±11% | 187 ±5 | 200 ±15 | – | – | – | −19.23(8) | −1.74(1) ^[c] | – | – | – | – | −6.67(2) | −17.12(2) | −29.63(2) | 6 ± 1 | 6.67 | 10.45 | 12.51 | concentrations inducing a cytotoxic effect (membrane damage, LDH leakage) ([1]; deduced from dose–effect curves): higher than 10 μM; decrease of HUVEC ability to form capillary tubes versus control ([2]; 10^−5 M): 48%; decrease of HUVEC ability to form capillary tubes versus control ([2]; 10^−6 M): 42%; decrease of MDA-MB-231 cell proliferation versus control ([3]; 10^−5 M): 73%; decrease of MDA-MB-231 cell proliferation versus control ([3]; 10^−6 M): 62%; decrease of MDA-MB-231 cell proliferation versus control ([3]; 10^−7 M): 33%; decrease of MDA-MB-231 survival versus control ([4]; 10^−5 M): 58%; decrease of MDA-MB-231 survival versus control ([4]; 10^−6 M): 51%; concentrations at which the compound is cytostatic ([5]; HepaRG cells, 72 h, deduced from dose–effect curves): lower than 10 μM; SDH value relative to the control ([5]; compound 10 μM, HepaRG cells, 72 h): 6%; decrease of HUVEC survival versus control ([7]; 10^−5 M): 65%; decrease of HUVEC survival versus control ([7]; 10^−6 M): 56%; decrease of HUVEC survival versus control ([7]; 10^−7 M): 28%; reduction of HUVEC migration versus control ([8]; 10^−5 M): 59%; reduction of HUVEC migration versus control ([8]; 10^−6 M): 51%; reduction of HUVEC proliferation versus control ([11]; 10^−5 M): 74%; reduction of HUVEC proliferation versus control ([11]; 10^−6 M): 51%; reduction of HUVEC proliferation versus control ([11]; 10^−7 M): 46%; log D [13]: 4.59 (±0.06); membrane diffusion / presence in intracellular medium after cell lysis [14]: found in the intracellular medium
